What was measured:
TLR1/2 = TLR1/2 (Homo sapiens, UniProt O60603+Q15399); assay: Ramos Blue reporter B cell line, Pam3CSK4 stimulation; format: cell-based; conditions: Ramos cells; up to 10 μM; n = 4, data not shown
How it was run: (§1)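 Ramos Blue B reporter cells were pre-treated 30 min at 37°C, 5% CO2 with increasing concentrations of test compound or 0.25% v/v DMSO. They were then stimulated with the respective agonist, and reporter activity was read.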

NOD1 = NOD1 (Homo sapiens, UniProt Q9Y239); assay: Ramos Blue reporter B cell line, Tri-DAP stimulation; format: cell-based; conditions: Ramos cells; up to 10 μM; n = 4, data not shown
How it was run: as §1

TLR7 [1] = biological target: T1, TLR7 (Homo sapiens, UniProt Q9NYK1); assay: Isolated human pDC assay, ssRNA-driven IFN-α; format: cell-based; conditions: fixed dose of MHV370
T1 sequence (Q9NYK1 27-1049): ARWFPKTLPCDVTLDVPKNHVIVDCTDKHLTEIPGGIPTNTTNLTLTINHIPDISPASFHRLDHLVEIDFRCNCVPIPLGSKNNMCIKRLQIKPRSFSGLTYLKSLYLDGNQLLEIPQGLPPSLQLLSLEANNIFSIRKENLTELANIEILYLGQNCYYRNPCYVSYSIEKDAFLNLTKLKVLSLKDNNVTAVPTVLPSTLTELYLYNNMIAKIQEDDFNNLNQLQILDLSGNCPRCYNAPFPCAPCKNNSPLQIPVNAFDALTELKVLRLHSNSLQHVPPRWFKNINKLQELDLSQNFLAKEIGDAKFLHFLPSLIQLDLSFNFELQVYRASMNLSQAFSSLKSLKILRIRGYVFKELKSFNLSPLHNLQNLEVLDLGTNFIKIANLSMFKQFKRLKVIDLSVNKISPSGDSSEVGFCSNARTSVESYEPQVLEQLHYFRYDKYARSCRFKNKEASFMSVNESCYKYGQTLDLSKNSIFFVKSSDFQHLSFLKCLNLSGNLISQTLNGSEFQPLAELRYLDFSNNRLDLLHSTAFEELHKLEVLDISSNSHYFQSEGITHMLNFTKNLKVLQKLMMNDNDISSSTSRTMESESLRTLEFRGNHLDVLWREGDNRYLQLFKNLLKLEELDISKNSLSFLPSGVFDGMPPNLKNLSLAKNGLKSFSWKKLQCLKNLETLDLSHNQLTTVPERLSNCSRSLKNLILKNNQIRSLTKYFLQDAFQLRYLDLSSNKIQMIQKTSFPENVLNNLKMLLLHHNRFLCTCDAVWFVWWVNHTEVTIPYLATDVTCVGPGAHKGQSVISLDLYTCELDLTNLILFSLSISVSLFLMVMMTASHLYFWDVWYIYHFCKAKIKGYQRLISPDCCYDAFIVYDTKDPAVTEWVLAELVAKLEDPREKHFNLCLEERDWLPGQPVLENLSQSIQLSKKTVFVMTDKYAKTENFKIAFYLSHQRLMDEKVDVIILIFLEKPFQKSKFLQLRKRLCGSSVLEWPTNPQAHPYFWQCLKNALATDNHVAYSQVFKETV
How it was run: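 pDCs were negatively enriched from PBMCs and resuspended in RPMI1640 with 10 ng/mL recombinant human IL-3. They were pre-treated 30 min with test compound or 0.25% v/v DMSO. Stimulation was 20 h at 37°C, 5% CO2 with ssRNA40 (10 μg/mL plus 25 μg/mL DOTAP) or ODN2216 (0.3 μM). IFN-α in supernatants was read by AlphaLisa; viability by CellTiter-Glo.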

TLR7 [2] = biological target: T1, TLR7; assay: Human PBMC assay, ssRNA-induced IFN-α; format: cell-based; conditions: human PBMCs, mean ± SEM (n)
How it was run: (§2)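 Human PBMCs were pre-incubated 30 min with test compound, then stimulated with the respective TLR or IL-1R agonist at doses from earlier work. Cytokines in supernatants were quantified by immunoassay. Viability across the dose range was checked by CellTiter-Glo.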

IL-1 receptor (IL-1R) = IL-1 receptor (IL-1R) (Homo sapiens, UniProt P14778); assay: Human PBMC cytokine secretion, IL-1 receptor agonist; format: cell-based; conditions: human PBMCs; up to 10 μM; n = 5 donors, data not shown
How it was run: as §2

[3] = MHV370 blood exposure during food dosing of NZB/W F1 mice; format: in vivo, mouse
How it was run: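 NZB/W F1 mice were fed diet containing test compound at 0.01% or 0.1%, with fresh food every two weeks. Daily food intake per mouse was calculated per cage. Whole-blood drug concentrations were measured by LC-MS/MS.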

NOD1, sequence (Q9Y239 whole entry): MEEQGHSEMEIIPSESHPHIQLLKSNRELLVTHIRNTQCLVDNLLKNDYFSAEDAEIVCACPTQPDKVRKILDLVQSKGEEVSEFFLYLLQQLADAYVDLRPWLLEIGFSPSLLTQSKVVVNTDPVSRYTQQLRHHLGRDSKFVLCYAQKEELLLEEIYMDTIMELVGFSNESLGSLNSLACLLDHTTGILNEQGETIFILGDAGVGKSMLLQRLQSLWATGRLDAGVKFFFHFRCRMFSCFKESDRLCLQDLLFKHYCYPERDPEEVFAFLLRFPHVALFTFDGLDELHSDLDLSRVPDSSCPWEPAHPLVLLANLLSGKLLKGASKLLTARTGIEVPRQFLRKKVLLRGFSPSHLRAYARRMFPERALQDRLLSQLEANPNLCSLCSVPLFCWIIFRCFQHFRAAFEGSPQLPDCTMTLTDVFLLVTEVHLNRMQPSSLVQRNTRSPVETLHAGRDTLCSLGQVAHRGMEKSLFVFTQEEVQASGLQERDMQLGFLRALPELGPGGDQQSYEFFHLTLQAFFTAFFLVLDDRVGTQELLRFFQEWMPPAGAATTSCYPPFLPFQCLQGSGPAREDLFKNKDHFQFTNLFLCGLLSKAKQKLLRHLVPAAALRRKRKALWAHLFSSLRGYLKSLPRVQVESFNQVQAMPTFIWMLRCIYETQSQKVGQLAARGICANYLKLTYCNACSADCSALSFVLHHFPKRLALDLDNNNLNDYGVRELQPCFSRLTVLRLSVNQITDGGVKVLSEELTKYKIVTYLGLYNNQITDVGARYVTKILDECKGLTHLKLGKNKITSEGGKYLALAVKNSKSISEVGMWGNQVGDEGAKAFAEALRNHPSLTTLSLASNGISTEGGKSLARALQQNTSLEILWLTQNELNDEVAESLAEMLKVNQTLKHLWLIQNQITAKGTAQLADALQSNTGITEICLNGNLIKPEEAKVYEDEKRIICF
IL-1 receptor (IL-1R), sequence (P14778 18-569): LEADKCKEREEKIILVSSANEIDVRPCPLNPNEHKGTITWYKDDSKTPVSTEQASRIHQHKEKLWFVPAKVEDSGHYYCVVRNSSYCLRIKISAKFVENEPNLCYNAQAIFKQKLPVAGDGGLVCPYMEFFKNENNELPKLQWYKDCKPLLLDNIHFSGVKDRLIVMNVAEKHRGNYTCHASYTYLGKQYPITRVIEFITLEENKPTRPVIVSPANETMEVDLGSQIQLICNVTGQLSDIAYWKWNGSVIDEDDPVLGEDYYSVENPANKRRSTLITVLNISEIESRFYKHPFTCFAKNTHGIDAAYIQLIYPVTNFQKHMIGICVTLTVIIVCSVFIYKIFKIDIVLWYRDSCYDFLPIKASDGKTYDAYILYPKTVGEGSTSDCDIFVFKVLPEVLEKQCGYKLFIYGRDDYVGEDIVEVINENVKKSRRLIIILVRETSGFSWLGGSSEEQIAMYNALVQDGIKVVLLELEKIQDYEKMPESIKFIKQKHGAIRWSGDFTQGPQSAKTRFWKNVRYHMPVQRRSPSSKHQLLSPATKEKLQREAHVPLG
TLR1/2, sequence (Q15399 25-786): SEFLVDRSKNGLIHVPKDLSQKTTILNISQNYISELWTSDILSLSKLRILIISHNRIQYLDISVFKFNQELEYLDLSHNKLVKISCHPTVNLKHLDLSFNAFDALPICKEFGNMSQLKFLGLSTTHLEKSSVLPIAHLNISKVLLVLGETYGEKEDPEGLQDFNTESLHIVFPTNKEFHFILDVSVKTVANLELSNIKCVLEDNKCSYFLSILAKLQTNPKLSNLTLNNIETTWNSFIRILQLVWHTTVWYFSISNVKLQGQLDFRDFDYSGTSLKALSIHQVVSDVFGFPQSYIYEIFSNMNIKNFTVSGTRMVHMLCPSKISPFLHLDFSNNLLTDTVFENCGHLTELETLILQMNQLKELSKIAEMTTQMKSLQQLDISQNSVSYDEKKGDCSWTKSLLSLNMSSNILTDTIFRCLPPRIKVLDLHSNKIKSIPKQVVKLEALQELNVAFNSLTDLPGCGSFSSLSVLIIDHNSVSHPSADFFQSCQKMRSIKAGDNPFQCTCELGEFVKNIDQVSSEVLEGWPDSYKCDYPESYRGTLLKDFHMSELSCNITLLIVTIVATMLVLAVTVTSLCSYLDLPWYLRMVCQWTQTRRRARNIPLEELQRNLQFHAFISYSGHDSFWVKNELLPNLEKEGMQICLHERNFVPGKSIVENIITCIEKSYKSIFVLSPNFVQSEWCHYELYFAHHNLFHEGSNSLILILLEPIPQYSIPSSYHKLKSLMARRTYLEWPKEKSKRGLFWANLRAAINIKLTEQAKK
TLR1/2, sequence (O60603 21-784): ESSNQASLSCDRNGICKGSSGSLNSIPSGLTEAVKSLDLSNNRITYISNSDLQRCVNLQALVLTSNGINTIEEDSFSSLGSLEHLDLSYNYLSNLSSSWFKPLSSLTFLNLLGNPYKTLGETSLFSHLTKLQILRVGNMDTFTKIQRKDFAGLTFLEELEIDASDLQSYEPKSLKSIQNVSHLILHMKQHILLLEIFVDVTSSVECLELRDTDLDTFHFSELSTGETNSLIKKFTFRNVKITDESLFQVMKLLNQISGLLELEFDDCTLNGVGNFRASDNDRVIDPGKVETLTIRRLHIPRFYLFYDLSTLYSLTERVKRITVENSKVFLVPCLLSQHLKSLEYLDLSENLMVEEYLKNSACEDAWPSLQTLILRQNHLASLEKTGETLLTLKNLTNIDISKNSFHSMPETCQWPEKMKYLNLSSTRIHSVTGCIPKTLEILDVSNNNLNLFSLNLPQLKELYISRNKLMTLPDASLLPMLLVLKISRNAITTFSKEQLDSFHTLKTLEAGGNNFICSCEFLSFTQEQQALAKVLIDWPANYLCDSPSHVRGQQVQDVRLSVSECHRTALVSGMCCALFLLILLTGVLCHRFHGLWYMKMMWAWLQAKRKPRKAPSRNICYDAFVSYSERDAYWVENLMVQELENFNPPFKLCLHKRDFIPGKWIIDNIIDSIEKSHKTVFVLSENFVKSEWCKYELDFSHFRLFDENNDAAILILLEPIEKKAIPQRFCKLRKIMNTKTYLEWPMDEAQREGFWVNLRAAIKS

Cc1cc(N2CCc3c(c(C)nn3CC34CCC(NC(=O)[C@@H]5COCCN5)(CC3)CC4)C2)c2cnn(C)c2n1 [MHV370, (S)-N-(4-((5-(1,6-dimethyl-1H-pyrazolo[3,4-b]pyridin-4-yl)-3-methyl-4,5,6,7-tetrahydro-1H-pyrazolo[4,3-c]pyridin-1-yl)methyl)bicyclo[2.2.2]octan-1-yl)morpholine-3-carboxamide]
interference with TLR1/2-driven activity (TLR1/2): did not interfere | interference with NOD1-driven activity (NOD1): did not interfere | ssRNA-driven IFN-α responses from pDCs (TLR7 [1]): blocked | IC50 (TLR7 [2]): 4.1 ± 0.4 nM | interference with cytokine secretion, IL-1R agonist (IL-1 receptor (IL-1R)): did not significantly interfere | exposure level in blood ([3]; 0.01% MHV370 in food): 55 nM | exposure level in blood ([3]; 0.1% MHV370 in food): 1424 nM
